Reference: ChEMBL document CHEMBL1154156, “Natural tanshinone-like heterocyclic-fused ortho-quinones from regioselective Diels-Alder reaction: synthesis and cytotoxicity evaluation” (Eur J Med Chem, 2009)

Experiments:
[1] = Cytotoxicity against human CNE2 cells after 48 hrs by MTT assay; format: functional, cell-based, CNE-2
Outline: (§1)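 Human cells (GLC-82 lung adenocarcinoma; CNE2 nasopharyngeal carcinoma) were seeded at 1×10⁴ per well and incubated overnight. They were then exposed for 48 h to increasing compound concentrations (0–100). MTT (5 mg/mL stock) was added for 4 h at 37 °C, and unconverted MTT was removed before plate-reader absorbance. Runs were in quadruplicate, with viability as % of untreated control. IC50 is the concentration reducing mean viability to 50%.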

[2] = Cytotoxicity against human GLC82 cells after 48 hrs by MTT assay; format: functional, cell-based; outline: as §1
[3] = Homo sapiens, CNE-2, 48 h, read-out: IC50
[4] = Homo sapiens, GLC82, 48 h, read-out: IC50

Work on CC(=O)Nc1c(C)cc(C)c2c1C(=O)C(=O)c1c(-c3ccc(Cl)cc3)coc1-2 yielded an IC50 [1, 3] of 9.2 µM and an IC50 [2, 4] of 6 µM.

CC(=O)Nc1c(C)cc(C)c2c1C(=O)C(=O)c1c(-c3ccc(Cl)cc3)csc1-2 gave an IC50 [1, 3] of 6.8 µM and an IC50 [2, 4] of 7.5 µM.

In the case of Cc1cc(C)c2c(c1)C(=O)C(=O)c1c(-c3ccc(F)cc3)coc1-2, the IC50 ([1]; cne-2) is reported as “ND(Insoluble)” and the IC50 ([2]; glc82) is reported as “ND(Insoluble)”.

Compound O=C1C(=O)c2c(-c3ccccc3)csc2-c2ccccc21 has an IC50 [2, 4] of 20.1 µM.

With O=C1C(=O)c2c(-c3ccc(Cl)cc3)coc2-c2cccc(N3C(=O)CCC3=O)c21 the IC50 [1, 3] was 2 µM and the IC50 [2, 4] was 1.6 µM.

CC(=O)Nc1c(C)cc(C)c2c1C(=O)C(=O)c1c(-c3ccccc3)csc1-2 gave an IC50 [1, 3] of 4.1 µM and an IC50 [2, 4] of 5 µM.

In the case of Cc1cc(C)c2c(c1)C(=O)C(=O)c1cc(C)oc1-2, the IC50 ([1]; cne-2) is reported as “ND(Insoluble)” and the IC50 ([2]; glc82) is reported as “ND(Insoluble)”.

Compound CC(=O)Nc1c(C)cc(C)c2c1C(=O)C(=O)c1c(-c3ccc(C)cc3)coc1-2 has an IC50 [1, 3] of 5.6 µM and an IC50 [2, 4] of 9.5 µM.

For CC(=O)Nc1c(C)cc(C)c2c1C(=O)C(=O)c1c(-c3ccc(C)c(C)c3)coc1-2, the IC50 ([1]; cne-2) was “ND(Insoluble)” and the IC50 ([2]; glc82) was “ND(Insoluble)”.

CC(=O)Nc1c(C)cc(C)c2c1C(=O)C(=O)c1c(-c3ccccc3C)csc1-2 showed an IC50 [1, 3] of 4.2 µM.

Cc1cc(C)c2c(c1)C(=O)C(=O)c1c(-c3ccccc3)coc1-2 gave an IC50 [1, 3] greater than 25 µM and an IC50 [2, 4] greater than 25 µM.

Compound CC(=O)Nc1c(C)cc(C)c2c1C(=O)C(=O)c1c(-c3ccc(F)cc3)coc1-2 has an IC50 [2, 4] of 8.9 µM.

CC(=O)Nc1c(C)cc(C)c2c1C(=O)C(=O)c1c(-c3ccc(F)cc3)csc1-2 gave an IC50 [1, 3] of 4.6 µM and an IC50 [2, 4] of 3.9 µM.

For CC(=O)Nc1c(C)cc(C)c2c1C(=O)C(=O)c1c(-c3ccccc3)coc1-2, the IC50 [1, 3] was 4.8 µM and the IC50 [2, 4] was 7.2 µM.

For Cc1cc(C)c2c(c1)C(=O)C(=O)c1c(-c3ccc(C)c(C)c3)coc1-2, the IC50 ([1]; cne-2) was “ND(Insoluble)” and the IC50 ([2]; glc82) was “ND(Insoluble)”.

Cc1ccc(-c2coc3c2C(=O)C(=O)c2cc(C)cc(C)c2-3)cc1 showed an IC50 [1, 3] of 23.3 µM and an IC50 [2, 4] of 12 µM.

For Cc1cc(C)c2c(c1)C(=O)C(=O)c1c(-c3ccc(Cl)cc3)coc1-2, the IC50 ([1]; cne-2) was “ND(Insoluble)” and the IC50 ([2]; glc82) was “ND(Insoluble)”.

For CC[C@@]1(O)C(=O)OCc2c1cc1n(c2=O)Cc2cc3cc(O)ccc3nc2-1 [HYDROXYCAMPTOTHECIN], the IC50 [1, 3] was 0.37 µM and the IC50 [2, 4] was 1.09 µM.
